The values below come from ChEMBL document CHEMBL1177892, “Synthesis, anti-inflammatory and ulcerogenicity studies of some substituted pyrimido[1,6-a]azepine derivatives” (Eur J Med Chem, 2010).

The subject of data set [1] is Rattus norvegicus. As to the kind of experiment: Antiinflammatory activity in albino rat assessed as inhibition of carrageenan-induced paw oedema at […], ip administered 1 hr before carrageenan challenge measured after 3 hrs relative to control. The note with it: in the assay text read “relative to diclofenac sodium” for “relative to control”. Also noted: scale not given: the % may be the effect or the level left. The data set is classed as functional. The essentials: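 Albino rats of both sexes (120–150 g) were pre-hydrated with 3 ml water/rat by gastric tube. Oedema was induced by s.c. sub-plantar injection of 1% carrageenan gel into the right hind paw. Right and left paw dorso-ventral thickness was read with dial calipers at 1, 2 and 3 h. Inhibition % = (1 − Lt/Lc) × 100, using mean paw-thickness increase of treated versus control rats.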
Background: Carrageenan injected into the paw causes an acute inflammation.

The test system of data set [2] is Rattus norvegicus. Put plainly: Antiinflammatory activity in ip dosed albino rat assessed as inhibition of carrageenan-induced paw oedema administered 1 hr before carrageenan challenge measured after 3 hrs relative to control. It counts as functional, organism-based. The method in brief:
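Carrageenan paw-oedema model in albino rats of both sexes (120–150 g), water-loaded with 3 ml by gastric tube. […] was calculated from doses of […], with paw-thickness inhibition read 3 h after sub-plantar injection of 1% carrageenan. Inhibition % = (1 − Lt/Lc) × 100.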

For data set [3], the system named is Rattus norvegicus. Put plainly: Toxicity in albino rat at 20 mg/kg assessed as ulcer index. The note with it: in vivo.
For data set [4], the system named is Rattus norvegicus. As to the kind of experiment: Toxicity in albino rat at 20 mg/kg assessed as ulcerogenicity. As to conditions: in vivo.

For the molecule `N#CC1=C(NCC(=O)N2CCCCC2)N(c2ccccc2)C(=O)N2CCCCC(N3CCCC3)C12` (stereo not drawn), the Activity in the data set on Rattus norvegicus [1] was 61.07%. Regarding `N#CC1=C(NCC(=O)O)N(c2ccccc2)C(=O)N2CCCCC(N3CCCC3)C12` (stereo not drawn), the Activity with Rattus norvegicus [1] was 101.82%; in the data set with Rattus norvegicus [4], 4%. Moreover, the ED50 in the data set on Rattus norvegicus [2] was determined as 10.3 µmol/kg. Further, in the data set on Rattus norvegicus [3], the UI is 5.4. Consider `N#CC1=C(/N=C/Nc2ccccc2)N(c2ccccc2)C(=O)N2CCCCC(N3CCCC3)C12` (stereo not drawn), for which the Activity with Rattus norvegicus [1] stood at 90.52%. Same read-out and setting: next, `N#CC1=C(NCN2CCCCC2)N(c2ccccc2)C(=O)N2CCCCC(N3CCCC3)C12` (stereo not drawn): 48.05%; `N#CC1=C(NCN2CCCC2)N(c2ccccc2)C(=O)N2CCCCC(N3CCCC3)C12` (stereo not drawn): 40.29%. Consider `N#CC1=C(/N=C/c2ccc([N+](=O)[O-])cc2)N(c2ccccc2)C(=O)N2CCCCC(N3CCCC3)C12` (stereo not drawn), for which the Activity is 104.68% in the data set on Rattus norvegicus [1] and 2% in the data set with Rattus norvegicus [4]. In addition, in the data set on Rattus norvegicus [2], the 50% effective dose (ED50) was determined as 7.14 µmol/kg. The UI in the data set on Rattus norvegicus [3] was 3.6.

Consider `N#CC1=C(/N=C/c2ccccc2)N(c2ccccc2)C(=O)N2CCCCC(N3CCCC3)C12` (stereo not drawn), for which the Activity with Rattus norvegicus [1] was 95.9%. The same measure, in the same setting: the result for `N#CC1=C(NC(=O)c2ccccc2O)N(c2ccccc2)C(=O)N2CCCCC(N3CCCC3)C12` (stereo not drawn) reads 74.65%. In the case of `CCOC(=O)C(=O)NC1=C(C#N)C2C(N3CCCC3)CCCCN2C(=O)N1c1ccccc1` (stereo not drawn), the results for the Activity with Rattus norvegicus [1] and with Rattus norvegicus [4] were 104.45% and 1%, respectively. Also, in the data set with Rattus norvegicus [2], the 50% effective dose (ED50) was determined as 9.13 µmol/kg. Also, the UI in the data set with Rattus norvegicus [3] was 2.5. On to `N#CC1=C(N)N(c2ccccc2)C(=O)N2CCCCC(N3CCCC3)C12` (stereo not drawn), for which the Activity with Rattus norvegicus [1] is given as 102.85%. In addition, the ED50 with Rattus norvegicus [2] was 6.61 µmol/kg. On to `N#CC1=C(/N=C/Nc2ccc([N+](=O)[O-])cc2)N(c2ccccc2)C(=O)N2CCCCC(N3CCCC3)C12` (stereo not drawn), for which the results for the Activity with Rattus norvegicus [1] and in the data set on Rattus norvegicus [4] were 97.71% and 3%, respectively. For the same molecule, the UI in the data set with Rattus norvegicus [3] was 4.8.

As to `COc1ccc(/C=N/C2=C(C#N)C3C(N4CCCC4)CCCCN3C(=O)N2c2ccccc2)cc1` (stereo not drawn), the Activity in the data set on Rattus norvegicus [1] amounted to 85.91%.

Consider `N#CC1=C(NCN2CCOCC2)N(c2ccccc2)C(=O)N2CCCCC(N3CCCC3)C12` (stereo not drawn), for which the Activity in the data set with Rattus norvegicus [1] is given as 50.68%. For `N#CC1=C(NC(=O)Cc2ccccc2Nc2c(Cl)cccc2Cl)N(c2ccccc2)C(=O)N2CCCCC(N3CCCC3)C12` (stereo not drawn), in the data set on Rattus norvegicus [1], the Activity was found to be 76.71%. Consider `COC(=O)C(=O)NC1=C(C#N)C2C(N3CCCC3)CCCCN2C(=O)N1c1ccccc1` (stereo not drawn), for which the Activity turned out to be 100.79% in the data set with Rattus norvegicus [1] and 1% in the data set with Rattus norvegicus [4]. The ED50 in the data set with Rattus norvegicus [2] was 10.6 µmol/kg. Also, in the data set on Rattus norvegicus [3], the UI worked out at 2.2. As to `N#CC1=C(NCC(=O)N2CCCC2)N(c2ccccc2)C(=O)N2CCCCC(N3CCCC3)C12` (stereo not drawn), the Activity in the data set on Rattus norvegicus [1] turned out to be 63.93%.

With `COc1ccc(N/C=N/C2=C(C#N)C3C(N4CCCC4)CCCCN3C(=O)N2c2ccccc2)cc1` (stereo not drawn), the Activity with Rattus norvegicus [1] was found to be 57.3%. In the case of `N#CC1=C(NCC(=O)N2CCOCC2)N(c2ccccc2)C(=O)N2CCCCC(N3CCCC3)C12` (stereo not drawn), the Activity with Rattus norvegicus [1] stood at 83.9%.

For `N#Cc1c2n(c(=O)n(-c3ccccc3)c1=N)CCCCC2N1CCCC1` (stereo not drawn), the Activity in the data set with Rattus norvegicus [1] is 106.62%. For the same molecule, in the data set with Rattus norvegicus [2], the 50% effective dose (ED50) was found to be 8.5 µmol/kg.

On to `O=C([O-])Cc1ccccc1Nc1c(Cl)cccc1Cl.[Na+]` [DICLOFENAC SODIUM], for which the ED50 with Rattus norvegicus [2] is 7.26 µmol/kg. Besides, the UI in the data set on Rattus norvegicus [3] was 9. For the same molecule, the Activity in the data set with Rattus norvegicus [4] worked out at 6%.

The term ED50 denotes the dose that gives a 50% effect, or the effect in half of the subjects.
